Results as given in ChEMBL document CHEMBL1153746, “Mansouramycins A-D, cytotoxic isoquinolinequinones from a marine streptomycete” (J Nat Prod, 2009).

Key:
[1] = Cytotoxicity against human 526L cells after 4 days by propidium iodide assay; assay type: functional, cell-based; settings: 96 h
How it was run: (§1)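 Monolayer cell proliferation assay across a panel of up to 36 human tumour lines covering 14 solid tumour types. Lines came either from patient tumours grown as subcutaneous xenografts in NMRI nu/nu mice or from culture collections (ATCC, NCI, DSMZ). Potency is given as IC50.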

Chlorella sorokiniana = experiment: Antialgal activity against Chlorella sorokiniana at […] by agar diffusion test; assay type: functional
Bacillus subtilis = experiment: Antibacterial activity against Bacillus subtilis at […] by agar diffusion test; assay type: functional
[2] = Cytotoxicity against human 394NL cells after 4 days by propidium iodide assay; assay type: functional, cell-based; settings: 96 h; how it was run: as §1
[3] = Cytotoxicity against human GXF251L cells after 4 days by propidium iodide assay; assay type: functional, cell-based; settings: GXF 251L, 96 h; how it was run: as §1
Desmodesmus subspicatus = experiment: Antialgal activity against Scenedesmus subspicatus at […] by agar diffusion test; assay type: functional
Escherichia coli = experiment: Antibacterial activity against Escherichia coli at […] by agar diffusion test; assay type: functional
[4] = Cytotoxicity against human 514L cells after 4 days by propidium iodide assay; assay type: functional, cell-based; settings: 96 h; how it was run: as §1
[5] = Cytotoxicity against human LXFL 529L cells after 4 days by propidium iodide assay; assay type: functional, cell-based; settings: 96 h; how it was run: as §1
[6] = Cytotoxicity against human UXF 1138L cells after 4 days by propidium iodide assay; assay type: functional, cell-based; settings: 96 h, in the assay text read “MTT assay” for “propidium iodide assay”; how it was run: as §1
OVCAR-3 = experiment: Cytotoxicity against human OVCAR-3 cells after 4 days by propidium iodide assay; assay type: functional, cell-based; settings: OVCAR-3, 96 h, in the assay text read “MTT assay” for “propidium iodide assay”; how it was run: as §1
NCI-H460 = experiment: Cytotoxicity against human H460 cells after 4 days by propidium iodide assay; assay type: functional, cell-based; settings: NCI-H460, 96 h; how it was run: as §1
[7] = Cytotoxicity against human BXF T24 cells after 4 days by propidium iodide assay; assay type: functional, cell-based; settings: T-24, 96 h; how it was run: as §1
[8] = Cytotoxicity against human 1619L cells after 4 days by propidium iodide assay; assay type: functional, cell-based; settings: 96 h, in the assay text read “MTT assay” for “propidium iodide assay”; how it was run: as §1
[9] = Cytotoxicity against human 1657L cells after 4 days by propidium iodide assay; assay type: functional, cell-based; settings: 96 h, in the assay text read “MTT assay” for “propidium iodide assay”; how it was run: as §1
[10] = Cytotoxicity against human 899L cells after 4 days by propidium iodide assay; assay type: functional, cell-based; settings: 96 h, in the assay text read “MTT assay” for “propidium iodide assay”; how it was run: as §1
[11] = Cytotoxicity against human 629L cells after 4 days by propidium iodide assay; assay type: functional, cell-based; settings: 96 h; how it was run: as §1
[12] = Cytotoxicity against human MAXF 401NL cells after 4 days by propidium iodide assay; assay type: functional, cell-based; settings: 96 h; how it was run: as §1
[13] = Cytotoxicity against human 520L cells after 4 days by propidium iodide assay; assay type: functional, cell-based; settings: 96 h, in the assay text read “MTT assay” for “propidium iodide assay”; how it was run: as §1
[14] = Cytotoxicity against human 1752L cells after 4 days by propidium iodide assay; assay type: functional, cell-based; settings: 96 h; how it was run: as §1
[15] = Cytotoxicity against human 289L cells after 4 days by propidium iodide assay; assay type: functional, cell-based; settings: 96 h; how it was run: as §1
SF-268 = experiment: Cytotoxicity against human SF268 cells after 4 days by propidium iodide assay; assay type: functional, cell-based; settings: SF-268, 96 h; how it was run: as §1
HCT-116 = experiment: Cytotoxicity against human HCT116 cells after 4 days by propidium iodide assay; assay type: functional, cell-based; settings: HCT-116, 96 h; how it was run: as §1
[16] = Cytotoxicity against human 1781L cells after 4 days by propidium iodide assay; assay type: functional, cell-based; settings: 96 h; how it was run: as §1
HT-29 = experiment: Cytotoxicity against human HT-29 cells after 4 days by propidium iodide assay; assay type: functional, cell-based; settings: HT-29, 96 h; how it was run: as §1
MCF7 = experiment: Cytotoxicity against human MCF7 cells after 4 days by propidium iodide assay; assay type: functional, cell-based; settings: MCF7, 96 h; how it was run: as §1
Chlorella vulgaris = experiment: Antialgal activity against Chlorella vulgaris at […] by agar diffusion test; assay type: functional
DU-145 = experiment: Cytotoxicity against human DU145 cells after 4 days by propidium iodide assay; assay type: functional, cell-based; settings: DU-145, 96 h; how it was run: as §1
[17] = test system: Streptomyces viridochromogenes; experiment: Antibacterial activity against Streptomyces viridochromogenes at […] by agar diffusion test; assay type: functional
CWR22R = experiment: Cytotoxicity against human 22Rv1 cells after 4 days by propidium iodide assay; assay type: functional, cell-based; settings: 22Rv1, 96 h; how it was run: as §1
[18] = Cytotoxicity against human 393NL cells after 4 days by propidium iodide assay; assay type: functional, cell-based; settings: 96 h; how it was run: as §1
Rhizomucor miehei = experiment: Antifungal activity against Mucor miehei at […] by agar diffusion test; assay type: functional
LNCaP = experiment: Cytotoxicity against human LNCAP cells after 4 days by propidium iodide assay; assay type: functional, cell-based; settings: 96 h; how it was run: as §1
Staphylococcus aureus = experiment: Antibacterial activity against Staphylococcus aureus at […] by agar diffusion test; assay type: functional
PANC-1 = experiment: Cytotoxicity against human PANC1 cells after 4 days by propidium iodide assay; assay type: functional, cell-based; settings: PANC-1, 96 h; how it was run: as §1
[19] = Cytotoxicity against human 498NL cells after 4 days by propidium iodide assay; assay type: functional, cell-based; settings: 96 h; how it was run: as §1
[20] = Cytotoxicity against human RXF 486L cells after 4 days by propidium iodide assay; assay type: functional, cell-based; settings: 96 h; how it was run: as §1
[21] = Cytotoxicity against human 1218L cells after 4 days by propidium iodide assay; assay type: functional, cell-based; settings: 96 h; how it was run: as §1
[22] = Cytotoxicity against human 276L cells after 4 days by propidium iodide assay; assay type: functional, cell-based; settings: 96 h; how it was run: as §1
Candida albicans = experiment: Antifungal activity against Candida albicans at […] by agar diffusion test; assay type: functional
[23] = Cytotoxicity against human MEXF 462NL cells after 4 days by propidium iodide assay; assay type: functional, cell-based; settings: 96 h; how it was run: as §1
[24] = Cytotoxicity against human 536L cells after 4 days by propidium iodide assay; assay type: functional, cell-based; settings: 96 h; how it was run: as §1
[25] = Cytotoxicity against human PC3M cells after 4 days by propidium iodide assay; assay type: functional, cell-based; settings: PC-3M, 96 h; how it was run: as §1
[26] = Cytotoxicity against human 1121L cells after 4 days by propidium iodide assay; assay type: functional, cell-based; settings: 96 h; how it was run: as §1
[27] = Cytotoxicity against human RXF 944L cells after 4 days by propidium iodide assay; assay type: functional, cell-based; settings: 96 h; how it was run: as §1

Q: What does the source list for `CNC1=CC(=O)c2c(cnc(C)c2C)C1=O` [MANSOURAMYCIN A]?
A: IC50 [1]: 19 µM; diameter of the inhibition zone (DIZ) (Chlorella sorokiniana): 17 mm; diameter of the inhibition zone (DIZ) (Bacillus subtilis): 10 mm; IC50 [2]: 15.6 µM; IC50 [3]: 31.9 µM; diameter of the inhibition zone (DIZ) (Desmodesmus subspicatus): 25 mm; diameter of the inhibition zone (DIZ) (Escherichia coli): 10 mm; IC50 [4]: 2.6 µM; IC50 [5]: 12.4 µM; IC50 [6]: 18 µM; IC50 (OVCAR-3): 32.3 µM; IC50 (NCI-H460): 7.11 µM; IC50 [7]: 12.6 µM; IC50 [8]: 13.2 µM; IC50 [9]: 26 µM; IC50 [10]: 34.9 µM; IC50 [11]: 4.1 µM; IC50 [12]: 47.8 µM; IC50 [13]: 5.45 µM; IC50 [14]: 46.3 µM; IC50 [15]: 19.1 µM; IC50 (SF-268): 14.4 µM; IC50 (HCT-116): 9.11 µM; IC50 [16]: 16.4 µM; IC50 (HT-29): 4.63 µM; IC50 (MCF7): 2.34 µM; diameter of the inhibition zone (DIZ) (Chlorella vulgaris): 22 mm; IC50 (DU-145): 1.25 µM; diameter of the inhibition zone (DIZ) [17]: 0 mm; IC50 (CWR22R): 21.7 µM; IC50 [18]: 18.7 µM; diameter of the inhibition zone (DIZ) (Rhizomucor miehei): 0 mm; IC50 (LNCaP): 21.7 µM; diameter of the inhibition zone (DIZ) (Staphylococcus aureus): 12 mm; IC50 (PANC-1): 26.8 µM; IC50 [19]: 14.4 µM; IC50 [20]: 59.1 µM; IC50 [21]: 28.2 µM; IC50 [22]: 2.44 µM; diameter of the inhibition zone (DIZ) (Candida albicans): 0 mm; IC50 [23]: 49.9 µM; IC50 [24]: 0.71 µM; IC50 [25]: 32.6 µM; IC50 [26]: 27.1 µM; IC50 [27]: 18.1 µM
